Source: ChEMBL document CHEMBL2311383, “Discovery of piperazin-1-ylpyridazine-based potent and selective stearoyl-CoA desaturase-1 inhibitors for the treatment of obesity and metabolic syndrome” (J Med Chem, 2013)
pIC50: −log10 of the molar value. Active and inactive are the calls of the source. The calls are words filed in the database; no cut-off is given here.

How the values were obtained:
[1] = molecular target: Acyl-CoA (8-3)-desaturase (Rattus norvegicus) (UniProt Q920R3); assay: Inhibition of delta5 desaturase in Sprague-Dawley rat liver microsome at 10 uM; format: microsomes
Sequence of Acyl-CoA (8-3)-desaturase (Rattus norvegicus) (Q920R3 whole entry, looked up): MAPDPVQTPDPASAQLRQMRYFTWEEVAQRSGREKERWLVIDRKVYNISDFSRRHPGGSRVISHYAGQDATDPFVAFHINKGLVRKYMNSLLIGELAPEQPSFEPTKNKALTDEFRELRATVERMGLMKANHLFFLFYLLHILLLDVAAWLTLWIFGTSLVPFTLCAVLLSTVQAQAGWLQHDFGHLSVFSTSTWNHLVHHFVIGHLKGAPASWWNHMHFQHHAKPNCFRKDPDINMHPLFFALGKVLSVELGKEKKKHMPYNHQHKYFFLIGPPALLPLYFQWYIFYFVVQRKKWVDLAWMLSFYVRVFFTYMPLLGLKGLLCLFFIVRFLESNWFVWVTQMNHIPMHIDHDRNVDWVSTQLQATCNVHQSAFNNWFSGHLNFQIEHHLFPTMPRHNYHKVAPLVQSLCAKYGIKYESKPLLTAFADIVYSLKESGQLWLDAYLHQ

[2] = Oral bioavailability in Lewis rat at 10 mg/kg; format: ADME, organism-based; conditions: in vivo
Summary of the method: (§1)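 Lewis rats, IV 3 mg/kg and PO 10 mg/kg unless otherwise stated (some at PO 5 mg/kg, IV 1 mg/kg, or IV 1/PO 2 mg/kg). At least two rats IV, three rats PO, averaged. Plasma t1/2 (h), AUC 0–∞ (μM·h), Vss (L/kg), clearance ((L/h)/kg), Cmax (μM), Tmax (h), oral bioavailability (%).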

[3] = Cmax in Lewis rat at 10 mg/kg, po; format: ADME, organism-based; set-up: dose 10 mg/kg, route oral; conditions: in vivo; summary of the method: as §1
[4] = Tmax in Lewis rat at 10 mg/kg, po; format: ADME, organism-based; set-up: dose 10 mg/kg, route oral; conditions: in vivo; summary of the method: as §1
[5] = Clearance in Lewis rat at 3 mg/kg, iv; format: ADME, organism-based; set-up: dose 3 mg/kg, route intravenous; conditions: in vivo; summary of the method: as §1
[6] = Volume of distribution at steady state in Lewis rat at 3 mg/kg, iv; format: ADME, organism-based; set-up: dose 3 mg/kg, route intravenous; conditions: in vivo, read-out: Vdss; summary of the method: as §1
[7] = Half life in Lewis rat at 3 mg/kg, iv; format: ADME, organism-based; set-up: dose 3 mg/kg, route intravenous; conditions: in vivo; summary of the method: as §1
Rattus norvegicus [8] = assay: In vivo inhibition of SCD1 in Lewis rat liver microsome at 15 mg/kg, ip administered qd for 2 days; format: functional; conditions: 48 h, route intraperitoneal
Summary of the method: (§2)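 Lewis rats fed high-carbohydrate diet for one week, fasted 4 h, then dosed orally (0.1–1 mg/kg in 0.2% Tween 20/1% CMC; n = 4), killed 4 h later; ip arm 15 mg/kg once daily for two days. Liver microsomes prepared, SCD1 activity measured by tritiated water release from [9,10-3H]stearoyl-CoA. Mean ± SD of at least four rats.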

[9] = Apparent permeability from basolateral to apical side in human Caco2 cells; format: ADME, cell-based; conditions: Caco-2
Summary of the method: (§3)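 Caco-2 monolayers; apparent permeability a-to-b and b-to-a reported in 10⁻⁶ cm/s.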

[10] = Metabolic stability in rat liver microsome after 30 mins by LC/MS/MS analysis; format: ADME; conditions: liver microsomes, read-out: Stability
Summary of the method: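 Compound incubated 30 min with rat liver microsomes; percent parent remaining by LC/MS/MS.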

[11] = Apparent permeability from apical to basolateral side in human Caco2 cells; format: ADME, cell-based; conditions: Caco-2; summary of the method: as §3
[12] = molecular target: Acyl-CoA 6-desaturase (Rattus norvegicus) (UniProt Q9Z122); assay: Inhibition of delta6 desaturase in Sprague-Dawley rat liver microsome using cis,cis-9,12-octadecadienoic acid substrate at 10 uM
Sequence of Acyl-CoA 6-desaturase (Rattus norvegicus) (Q9Z122 whole entry, looked up): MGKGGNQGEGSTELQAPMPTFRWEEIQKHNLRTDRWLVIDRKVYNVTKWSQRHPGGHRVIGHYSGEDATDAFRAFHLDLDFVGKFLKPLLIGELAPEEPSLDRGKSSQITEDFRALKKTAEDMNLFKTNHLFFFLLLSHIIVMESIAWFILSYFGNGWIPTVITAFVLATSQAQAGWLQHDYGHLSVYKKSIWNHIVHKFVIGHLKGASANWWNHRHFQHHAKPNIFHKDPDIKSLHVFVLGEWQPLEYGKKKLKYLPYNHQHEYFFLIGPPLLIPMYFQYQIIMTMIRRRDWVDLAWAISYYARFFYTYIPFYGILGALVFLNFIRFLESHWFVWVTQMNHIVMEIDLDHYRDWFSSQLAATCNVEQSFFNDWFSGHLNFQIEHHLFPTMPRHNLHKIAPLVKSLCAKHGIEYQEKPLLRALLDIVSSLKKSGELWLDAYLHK

Acyl-CoA desaturase 1 = molecular target: T1, Acyl-CoA desaturase 1 (Mus musculus, UniProt P13516); assay: Inhibition of SCD1 in ICR mouse liver microsome using [9,10 3H]- stearoyl-Coenzyme A substrate assessed as decreased production of tritiated water after 20 min by scintillation counting analysis
T1 sequence (P13516 whole entry): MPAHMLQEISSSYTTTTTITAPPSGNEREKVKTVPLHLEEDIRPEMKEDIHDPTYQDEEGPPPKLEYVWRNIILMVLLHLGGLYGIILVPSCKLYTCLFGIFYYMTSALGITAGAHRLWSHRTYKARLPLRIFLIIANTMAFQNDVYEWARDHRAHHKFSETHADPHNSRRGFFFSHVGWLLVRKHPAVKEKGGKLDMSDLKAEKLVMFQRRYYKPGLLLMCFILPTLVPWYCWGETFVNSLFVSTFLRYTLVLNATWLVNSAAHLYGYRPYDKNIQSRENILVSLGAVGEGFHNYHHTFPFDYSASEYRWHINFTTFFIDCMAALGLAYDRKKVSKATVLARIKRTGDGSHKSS

[13] = Protein binding in plasma (unknown origin); format: ADME, cell-free; conditions: read-out: PPB (converted)
CYP2D6 = CYP2D6 (Homo sapiens, UniProt P10635); assay: Inhibition of CYP2D6 (unknown origin) at 10 uM; format: ADME
Sequence of CYP2D6 (P10635 whole entry): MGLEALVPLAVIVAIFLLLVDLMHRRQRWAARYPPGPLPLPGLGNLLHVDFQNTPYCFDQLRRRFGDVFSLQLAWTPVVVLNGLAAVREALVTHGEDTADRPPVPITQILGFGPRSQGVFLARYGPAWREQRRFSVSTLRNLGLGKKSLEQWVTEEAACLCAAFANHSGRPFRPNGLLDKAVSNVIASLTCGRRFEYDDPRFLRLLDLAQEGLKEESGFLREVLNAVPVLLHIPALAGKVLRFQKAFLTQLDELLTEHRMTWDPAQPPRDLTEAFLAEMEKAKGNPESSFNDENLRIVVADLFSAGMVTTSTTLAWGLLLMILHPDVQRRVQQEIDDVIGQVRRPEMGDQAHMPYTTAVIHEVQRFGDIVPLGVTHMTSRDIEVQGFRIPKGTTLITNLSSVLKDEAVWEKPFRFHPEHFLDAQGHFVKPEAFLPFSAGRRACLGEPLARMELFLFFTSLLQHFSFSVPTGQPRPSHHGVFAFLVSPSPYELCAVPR

CYP2C19 = CYP2C19 (Homo sapiens, UniProt P33261); assay: Inhibition of CYP2C19 (unknown origin) at 10 uM; format: ADME
Sequence of CYP2C19 (P33261 whole entry): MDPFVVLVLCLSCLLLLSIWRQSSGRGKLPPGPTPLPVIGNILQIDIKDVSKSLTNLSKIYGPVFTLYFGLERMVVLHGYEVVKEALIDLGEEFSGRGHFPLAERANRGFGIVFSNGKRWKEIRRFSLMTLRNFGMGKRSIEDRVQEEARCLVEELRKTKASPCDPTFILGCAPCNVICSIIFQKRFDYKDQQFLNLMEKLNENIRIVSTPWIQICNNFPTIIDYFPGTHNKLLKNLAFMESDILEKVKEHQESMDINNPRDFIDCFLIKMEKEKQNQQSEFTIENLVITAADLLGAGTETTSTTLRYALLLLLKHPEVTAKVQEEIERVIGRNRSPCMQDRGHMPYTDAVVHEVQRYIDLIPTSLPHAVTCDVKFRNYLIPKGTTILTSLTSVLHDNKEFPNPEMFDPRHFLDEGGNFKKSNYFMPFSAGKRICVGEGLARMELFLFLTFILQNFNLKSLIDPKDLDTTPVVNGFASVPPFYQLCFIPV

CYP2C9 = CYP2C9 (Homo sapiens, UniProt P11712); assay: Inhibition of CYP2C9 (unknown origin) at 10 uM; format: ADME
Sequence of CYP2C9 (P11712 whole entry): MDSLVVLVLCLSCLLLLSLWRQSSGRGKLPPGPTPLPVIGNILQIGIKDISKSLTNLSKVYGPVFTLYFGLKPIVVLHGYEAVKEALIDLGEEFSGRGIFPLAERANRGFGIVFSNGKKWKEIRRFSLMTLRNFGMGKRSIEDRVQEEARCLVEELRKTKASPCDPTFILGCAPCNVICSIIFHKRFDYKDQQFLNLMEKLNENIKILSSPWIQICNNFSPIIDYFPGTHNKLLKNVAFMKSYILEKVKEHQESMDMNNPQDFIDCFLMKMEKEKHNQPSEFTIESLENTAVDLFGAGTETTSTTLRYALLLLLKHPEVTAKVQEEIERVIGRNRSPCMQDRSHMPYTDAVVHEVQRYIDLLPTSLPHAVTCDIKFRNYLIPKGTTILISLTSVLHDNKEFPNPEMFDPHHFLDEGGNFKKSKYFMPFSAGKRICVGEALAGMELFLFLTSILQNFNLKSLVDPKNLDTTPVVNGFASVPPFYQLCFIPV

CYP3A4 = CYP3A4 (Homo sapiens, UniProt P08684); assay: Inhibition of CYP3A4 (unknown origin) at 10 uM; format: ADME
Sequence of CYP3A4 (P08684 whole entry): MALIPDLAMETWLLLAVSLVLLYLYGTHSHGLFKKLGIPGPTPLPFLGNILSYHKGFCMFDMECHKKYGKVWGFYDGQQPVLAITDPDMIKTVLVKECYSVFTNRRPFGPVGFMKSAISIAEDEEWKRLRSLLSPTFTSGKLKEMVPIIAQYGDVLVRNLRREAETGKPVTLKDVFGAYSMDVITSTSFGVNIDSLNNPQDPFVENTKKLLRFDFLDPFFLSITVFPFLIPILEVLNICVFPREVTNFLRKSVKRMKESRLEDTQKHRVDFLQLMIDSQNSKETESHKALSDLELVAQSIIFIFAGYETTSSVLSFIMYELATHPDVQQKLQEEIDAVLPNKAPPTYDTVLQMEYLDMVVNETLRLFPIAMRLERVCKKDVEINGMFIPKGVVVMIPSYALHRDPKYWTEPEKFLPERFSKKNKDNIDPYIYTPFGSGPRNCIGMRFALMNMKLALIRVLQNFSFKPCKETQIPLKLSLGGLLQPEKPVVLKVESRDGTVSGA

Rattus norvegicus [14] = assay: In vivo inhibition of SCD1 in Zucker-Fatty rat assessed as reduction of C18 plasma desaturation index at 1 mg/kg, po bid administered for 15 weeks; format: functional; conditions: 2520 h
Summary of the method: (§4)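 Plasma from Zucker fatty rats after 15 weeks oral 1 mg/kg twice daily. Lipids extracted by modified Folch, classes separated by TLC, hydrolyzed, derivatized and analyzed by GC against an internal standard. Desaturation index is the […] ratio for C16 and C18; n = 12, mean ± SEM.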

Rattus norvegicus [15] = assay: In vivo inhibition of SCD1 in Zucker-Fatty rat assessed as reduction of C16 plasma desaturation index at 1 mg/kg, po bid administered for 15 weeks; format: functional; conditions: 2520 h; summary of the method: as §4
Rattus norvegicus [16] = assay: Antiobesity activity in Zucker-Fatty rat assessed as reduction in bone mineral content at 1 mg/kg, po bid administered for 15 weeks; format: functional, organism-based; set-up: dose 1 mg/kg
Summary of the method: (§5)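 Male Zucker fa/fa rats, 20 weeks old, chow ad libitum, 24 per group. Dosed orally twice daily (10 a.m., 4 p.m.) at 1 mg/kg for 15 weeks, suspended in 1% CMC/0.1% Tween 20/10% propylene glycol/water; vehicle controls. Body weight taken daily, change from day 0 over 12 weeks. At end: epididymal, retroperitoneal and mesenteric fat pads weighed; DEXA of carcass BMC, lean and fat mass; fat % = FM/(BMC+LM+FM); n = 12, mean ± SEM.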

Rattus norvegicus [17] = assay: Antiobesity activity in Zucker-Fatty rat assessed as reduction in lean mass at 1 mg/kg, po bid administered for 15 weeks; format: functional, organism-based; set-up: dose 1 mg/kg; summary of the method: as §5
Rattus norvegicus [18] = assay: Antiobesity activity in Zucker-Fatty rat assessed as reduction in fat mass at 1 mg/kg, po bid administered for 15 weeks; format: functional; set-up: scale not given: the % may be the effect or the level left; summary of the method: as §5
Rattus norvegicus [19] = assay: Antiobesity activity in Zucker-Fatty rat assessed as reduction in body fat percentage at 1 mg/kg, po bid administered for 15 weeks relative to vehicle-treated control; format: functional; set-up: scale not given: the % may be the effect or the level left; summary of the method: as §5
Rattus norvegicus [20] = assay: Antiobesity activity in Zucker-Fatty rat assessed as reduction in combined visceral fat weight at 1 mg/kg, po bid administered for 15 weeks relative to vehicle-treated control; format: functional; set-up: scale not given: the % may be the effect or the level left; summary of the method: as §5
Rattus norvegicus [21] = assay: Antiobesity activity in Zucker-Fatty rat assessed as reduction in total body weight at 1 mg/kg, po bid administered upto 12 weeks relative to vehicle-treated control; format: functional; set-up: scale not given: the % may be the effect or the level left; summary of the method: as §5
[22] = Clearance in Lewis rat at 1 mg/kg, iv; format: ADME, organism-based; set-up: dose 1 mg/kg, route intravenous; conditions: in vivo; summary of the method: as §1
[23] = Volume of distribution at steady state in Lewis rat at 1 mg/kg, iv; format: ADME, organism-based; set-up: dose 1 mg/kg, route intravenous; conditions: in vivo, read-out: Vdss; summary of the method: as §1
[24] = Half life in Lewis rat at 1 mg/kg, iv; format: ADME, organism-based; set-up: dose 1 mg/kg, route intravenous; conditions: in vivo; summary of the method: as §1
Rattus norvegicus [25] = assay: In vivo inhibition of SCD1 in po dosed Lewis rat liver microsome after 4 hrs; format: functional; summary of the method: as §2
Rattus norvegicus [26] = assay: In vivo inhibition of SCD1 in po dosed Lewis rat liver microsome at 0.1 to 1 mg/kg after 4 hrs; format: functional, organism-based; summary of the method: as §2

inhibition [1] | bioavailability [2] [%] | Cmax [3] [nM] | Tmax [4] [h] | clearance [5] [mL/min/kg] | Vd [6] [L/kg] | half-life [7] [min] | Papp B→A [9] [×10⁻⁶ cm/s] | remaining at 0.5 h [10] [%] | Papp A→B [11] [×10⁻⁶ cm/s] | inhibition [12] | pIC50 (Acyl-CoA desaturase 1) | SMILES | inhibition in vivo at 15 mg/kg (Rattus norvegicus [8]) [%] | other results
inactive | 30 | 500 | 2.3 | 14.3 | 1.6 | 108 | 30 | 69 | 32 | inactive | 7.92 | O=C(NCCC1CC1)c1ccc(N2CCN(C(=O)c3cc(Cl)ccc3C(F)(F)F)CC2)nn1 | > 60 | –
– | – | – | – | – | – | – | – | 57 | 25 | – | 7.59 | CC(C)CCNC(=O)c1ccc(N2CCN(C(=O)c3ccccc3C(F)(F)F)CC2)nn1 | 40 | fraction unbound [13]: 0.22; inhibition at 10 µM (CYP2D6): < 50%; inhibition at 10 µM (CYP2C19): < 50%; inhibition at 10 µM (CYP2C9): < 50%; inhibition at 10 µM (CYP3A4): < 50%
inactive | 42 | 1900 | 3.3 | 4.67 | 0.7 | 108 | 23 | 63 | 22 | inactive | 7.38 | O=C(CNC(=O)c1ccc(N2CCN(C(=O)c3ccccc3C(F)(F)F)CC2)nn1)c1ccccc1 | > 60 | –
inactive | 49 | 900 | 3.3 | – | – | – | 30 | 74 | 30 | inactive | 7.85 | O=C(NCCC1CC1)c1ccc(N2CCN(C(=O)c3cc(F)ccc3C(F)(F)F)CC2)nn1 | > 60 | inhibition in vivo at 1 mg/kg (Rattus norvegicus [14]): 61%; inhibition in vivo at 1 mg/kg (Rattus norvegicus [15]): 73%; Activity (Rattus norvegicus [16]): inactive; Activity (Rattus norvegicus [17]): inactive; Activity (Rattus norvegicus [18]): 20%; Activity (Rattus norvegicus [19]): 9%; Activity (Rattus norvegicus [20]): 24%; Activity (Rattus norvegicus [21]): 36%; clearance [22]: 21.7 mL/min/kg; Vd [23]: 2.7 L/kg; half-life [24]: 96 min; ED50 (Rattus norvegicus [25]): 0.8 mg/kg; inhibition (Rattus norvegicus [26]): Dose-dependent effect
